B1: tRNA (parent)
chain: GUUCCGUUGGCGUAAUGGUAACGCGUCUCCCUCCUAAGGAGAAGACUGCGGGUUCGAGUCCCGUACGGAACG

Variants at the floor of the assay were thinned out. A value given as a limit tells only on which side of the number the result lay.

The variants in this series derive from B1. The series is described as follows: yeast fitness relative to wild type (ratio to wild type); higher = fitter; tRNA-Arg(CCU), competitive growth, 37 C, YPD. The essentials:
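Amplicons of the tRNA-Arg(CCU) gene were sequenced, 100-nucleotide paired-end, from the start population and from each end population of a pooled yeast competition. The competition, in six parallel replicates, lasted 24 hours in YPD at 37°C. Fitness relative to wild type was calculated from changes in genotype frequencies. Genotypes had to have ≥ 100 starting reads, and estimates < 0.5 were set to 0.5.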
Regarding GUUCCGUUGGCGUAAUGGUAUCGCGUCUCUCUCCUAAGGAGAAGACUGCGGGUUCGAGUCCCGUACGGAACG [A21U C30U], the yeast fitness came to 0.646.

On to GUUCCGUUGGCGUAAUGGUAUCGGGUCUCCCUCCUAAGGAGAAGACUGCGGGUUCGAGUCCGGUAUGGAACG [A21U C24G C62G C66U], for which the yeast fitness is not above 0.5. Take GUUCCGUUGGCGUAAUGGUAUGGCGUCUCCCUCCUAAGGAGAAGACUGCGGGUUACAGUCCCGUACCGAACG [A21U C22G C55A G56C G67C]: the yeast fitness is not above 0.5. The result for GUUCCGUUGGCGUAAUGGUAUCGGGUCUCCCUCCUAAGGAGAAGACUGCGGGUGGGAGUCCUGUACGGAACG [A21U C24G U54G C55G C62U] reads not above 0.5; that for GUUCCGUUGGCGUAAUGGUAUCGCGUGUCCCUGCUAAGGAGAAGACUGCGGGUUCGAGUCCCGUACGGUACG [A21U C27G C33G A69U], not above 0.5; that for GUUCCGUUGGCGUAAUGGUAUCGCGUCUCCCUCCUAAGGAGAAGUCUGCCGGUUCGAGUCCCGGACGGAACG [A21U A45U G50C U64G], not above 0.5.

In the case of GUUCCGUUGGCGUAAUGGUAUCGUGACUCCCUCCUAAGGAGAUGACUGCGGGUUCGAGUCCCGUACGGAACG [A21U C24U U26A A43U], the yeast fitness was 0.668. Turning to GUUCCGUUGGCGUAAUGGUAUCGCGUCUCUCUCCUAAGGAGCAGACUGCGGGUUUGAGUCCCGUACGGAACG [A21U C30U A42C C55U], the yeast fitness is not above 0.5. The result for GUUCCGUUGGCGUAAUGGUAUCGCGUCUCACUCCUAAGGAGAAGACUGCGGGUUCGAGUCCCGUACGGAGCG [A21U C30A A70G] reads 0.756; that for GUUCCGUUGGCGUAAUGGUAUCGCGUCUCCCUCCUAAGGAGAUGACUGCGGGUUCGAGUCCCGUACGGAACG [A21U A43U], 0.901. The result for GUUCCGUUGGCGUAAUGGUAUCGCGUCUCCCUCCUAAGGAGAAGACUGCGGGUUCGAGUCCCGUACGGACCG [A21U A70C] reads 0.701; that for GUUCCGUUGGCGUAAUGGUAUUGCGUCUCCCUCCUAAGGAGAAGACUGCGGGUUCGAGUCCCGUAUGGUACG [A21U C22U C66U A69U], not above 0.5; that for GUUCCGUUGGCGUAAUGGUAUCGCGUCUCCCUCCUAAGGAGAAGACUGCGGGUUCGAGUCCCGUGCGGACCG [A21U A65G A70C], 0.56. Regarding GUUCCGUUGGCGUAAUGGUAUUGCGUCUCGCUCCUAAGGAGAAGACUGCGGGUUCGAGGCCCGUUCGGAACG [A21U C22U C30G U59G A65U], the yeast fitness is not above 0.5. Regarding GUUCCGUUGGCGUAAUGGUAUCGCGUCUCCCUGCUAAGGAGGAAACUGCGGGUUCGAGUCCCGCACGGAACG [A21U C33G A42G G44A U64C], the yeast fitness is 0.558. Take GUUCCGUUGGCGUAAUGGUAUCGCGUCUCCCUCCUAAGGAGUAGACUGCGGGUUCGAGUCCCGUACGGAACG [A21U A42U]: the yeast fitness was 0.792. Under GUUCCGUUGGCGUAAUGGUAUAGCGUCUGCCUCCUAAGGAGAAGACUGCGGGUUAGAGCCCCGUACGGAACG [A21U C22A C29G C55A U59C] stands 0.647; under GUUCCGUUGGCGUAAUGGUAUCGCGUUUCCCUCAUAAGGAGAAGACUGCGGGUUCGAGUCCCGUACGGAACG [A21U C27U C34A], 0.774. GUUCCGUUGGCGUAAUGGUAUUGCGUCUCCCACCUAAGGAGAAGACUGCGGCUUCGAGUCCCGUACGGAACG [A21U C22U U32A G52C]: the yeast fitness is not above 0.5.

As to GUUCCGUUGGCGUAAUGGUAUCGCGUCUCUCUCCUAAGGAGAAGACUGCGGGUUCGAGUCCCGUGGGGAACG [A21U C30U A65G C66G], the yeast fitness turned out to be 0.638.

GUUCCGUUGGCGUAAUGGUAUCGCGUCUCCCUCCUAAGGAGAAGACUGCGGGUUCGCAUCCCGUACGGACCG [A21U A57C G58A A70C]: the yeast fitness is not above 0.5. Consider GUUCCGUUGGCGUAAUGGUAUCGCGUCUCUCUCCUAAGGCGAAGACUGCGGGUUCGAGCCCUGUACUGAACG [A21U C30U A40C U59C C62U G67U], for which the yeast fitness came out at 0.554. Under GUUCCGUUGGCGUAAUGGUAUCGCGUCUCGCUCCUAAGGAGAAGACUACGGGUUCGAGUCCCGUACGGAACG [A21U C30G G48A] stands not above 0.5; under GUUCCGUUGGCGUAAUGGUAUCGCGUCUCCCUGCUAAGGAGGAAACUGCGGGUUCGAGUCUCGUAUGGAACG [A21U C33G A42G G44A C61U C66U], not above 0.5; under GUUCCGUUGGCGUAAUGGUAUCGCGUGUCCCUUAUAAGGAGAAGACUGCGGGUUCGAGUCCCGUACGGAACG [A21U C27G C33U C34A], not above 0.5. Under GUUCCGUUGGCGUAAUGGUAUCGCGUCUCCCUCCUAAGGAGAAGACUGCGGGUUCGAGUCCCGUCCGGAACG [A21U A65C] stands 0.793; under GUUCCGUUGGCGUAAUGGUAUCGCGUCUCCCUCCUAAGGAGGAGACUGUGGGUUCGAGUCCCGUACGGAACG [A21U A42G C49U], not above 0.5. The result for GUUCCGUUGGCGUAAUGGUAUCGCGUCUCCCUCCUAAGGAGGAGACUGCCGGUUCGAGCCCCGUACGGAACG [A21U A42G G50C U59C] reads not above 0.5; that for GUUCCGUUGGCGUAAUGGUAUGGCGUCUCCCUCCUAAGGAGAAGACUGCGGGUUCGAGUCCCGUACGGUACG [A21U C22G A69U], 0.613; that for GUUCCGUUGGCGUAAUGGUAUCGAGUCUCCCUCCUAAGGAGAAGUCUGCGGGUUCGAGUCCCGUACGGAACG [A21U C24A A45U], not above 0.5. With GUUCCGUUGGCGUAAUGGUAUAGCGUCUCCCUCCUAACGAGAAGACUGCGGGUGCGAGUACCGUACGGAACG [A21U C22A G38C U54G C60A], the yeast fitness came out at 0.846. The result for GUUCCGUUGGCGUAAUGGUAUCGCGUCUCUCACCUAAGGAGAAGACUGCGGGUUCGAGUCCCGUACGCAACG [A21U C30U U32A G68C] reads not above 0.5. Turning to GUUCCGUUGGCGUAAUGGUAUCGCGUCUCCCUCCUAAGGAGAGGACUGCGGGUUCGAGUCCAGUACGGAACG [A21U A43G C62A], the yeast fitness is not above 0.5.

Take GUUCCGUUGGCGUAAUGGUAUCGCGUCUACCUCCAAAGGAGAUGACUGCGGGUUCGAGUCCUGUACGCAACG [A21U C29A U35A A43U C62U G68C]: the yeast fitness is not above 0.5. Take GUUCCGUUGGCGUAAUGGUAUCGCGUCUGCCUCCUAAGGAGAAGACUGCGGGUUCGAGUCCCAUACGGAACG [A21U C29G G63A]: the yeast fitness is 0.618. Turning to GUUCCGUUGGCGUAAUGGUAUCGCGUAUCCCUCCUAAGGACAAAACUGCGGGUUUGAGUCCGGUACGGAACG [A21U C27A G41C G44A C55U C62G], the yeast fitness worked out at 0.648. In the case of GUUCCGUUGGCGUAAUGGUAUCGCGUCUCCCUCCUAAGGAGAAGUCUGCGAGUUGGAGUCCCGUCCGGAACG [A21U A45U G51A C55G A65C], the yeast fitness was not above 0.5.

The record behind these values is the RNAGym collection of RNA variant scans (doi:10.1126/science.aae0568).
